From ChEMBL document CHEMBL4049423, “Discovery of Novel 1,4-Diacylpiperazines as Selective and Cell-Active eIF4A3 Inhibitors” (J Med Chem, 2017)
Active and inactive are the calls of the source. No cut-off for these calls is given here.

Key:
[1] = target: T1, Eukaryotic initiation factor 4A-III (Homo sapiens, UniProt P38919); test: Inhibition of MLN51-induced full-length human recombinant His6-tagged eIF4A3 RNA dependent ATPase activity expressed in Escherichia coli BL21(DE3) using single stranded poly(U) RNA as substrate after 30 mins by ADP-Glo luminescence assay
In short: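 ADP-Glo luminescence read-out with 150 nM eIF4A3 plus an equimolar amount of MLN51. Substrates were 35 μM ATP and 1.5 μg/mL poly(U), both at Km. Buffer: 20 mM Tris-HCl pH 7.5, 2.5 mM MgCl2, 100 mM KCl, 1 mM DTT, 0.01% Tween20. Enzyme was added last to start the reaction, then incubated 30 min at room temperature. No-enzyme wells were taken as 100% inhibition and the complete reaction as 0%.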

[2] = target: T1, Eukaryotic initiation factor 4A-III; test: Inhibition of eIF4A3 (unknown origin) expressed in HEK293T cells assessed as NMD suppression at 10 uM after 6 hrs by luciferase reporter gene assay relative to control; type: cell-based
In short: (§1)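 HEK293T cells were co-transfected (Lipofectamine LTX) with the pGL4.12 SV40-Luc2CP-BGG NMD reporter and a pRL-TK renilla control. After 24 h of transfection, cells were treated with compound for 6 h. Firefly/renilla luciferase ratio was measured by dual-luciferase assay and normalized to DMSO-treated cells, n = 2.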

[3] = target: T1, Eukaryotic initiation factor 4A-III; test: Inhibition of eIF4A3 (unknown origin) expressed in HEK293T cells assessed as NMD suppression at 3 uM after 6 hrs by luciferase reporter gene assay relative to control; type: cell-based; in short: as §1
[4] = target: T1, Eukaryotic initiation factor 4A-III; test: Binding affinity to full-length human recombinant His6-tagged eIF4A3 expressed in Escherichia coli BL21(DE3) assessed as dissociation half life by surface plasmon resonance assay
In short: (§2)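 eIF4A3 amine-coupled to a CM7 sensor chip (5000–10 000 RU) in HBS-P+ with 1 mM DTT. Binding was run at 25 °C in 20 mM Tris-HCl pH 8.0, 150 mM NaCl, 0.2 mM TCEP, 0.02% P20 and 1–2% DMSO. Compound series of 6–12 concentrations were injected for 60–120 s at 50 μL/min, with dissociation followed for 120–1200 s. Sensorgrams were double-referenced and globally fitted to a 1:1 model.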

[5] = target: T1, Eukaryotic initiation factor 4A-III; test: Binding affinity to full-length human recombinant His6-tagged eIF4A3 expressed in Escherichia coli BL21(DE3) by surface plasmon resonance assay
In short: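 eIF4A3 immobilized on CM7 chip by amine coupling (5000–10 000 RU) in HBS-P+ with 1 mM DTT. Binding run at 25 °C in 20 mM Tris-HCl pH 8.0, 150 mM NaCl, 0.2 mM TCEP, 0.02% P20, 1−2% DMSO. Compound injected at 6−12 concentrations for 60−120 s at 50 μL/min, dissociation followed 120−1200 s. Sensorgrams double-referenced, globally fitted to 1:1 model.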

[6] = target: T1, Eukaryotic initiation factor 4A-III; test: Binding affinity to full-length human recombinant His6-tagged eIF4A3 expressed in Escherichia coli BL21(DE3) assessed as association rate constant by surface plasmon resonance assay; in short: as §2
[7] = target: T1, Eukaryotic initiation factor 4A-III; test: Binding affinity to full-length human recombinant His6-tagged eIF4A3 expressed in Escherichia coli BL21(DE3) assessed as dissociation rate constant by surface plasmon resonance assay; in short: as §2

T1 sequence (P38919 whole entry): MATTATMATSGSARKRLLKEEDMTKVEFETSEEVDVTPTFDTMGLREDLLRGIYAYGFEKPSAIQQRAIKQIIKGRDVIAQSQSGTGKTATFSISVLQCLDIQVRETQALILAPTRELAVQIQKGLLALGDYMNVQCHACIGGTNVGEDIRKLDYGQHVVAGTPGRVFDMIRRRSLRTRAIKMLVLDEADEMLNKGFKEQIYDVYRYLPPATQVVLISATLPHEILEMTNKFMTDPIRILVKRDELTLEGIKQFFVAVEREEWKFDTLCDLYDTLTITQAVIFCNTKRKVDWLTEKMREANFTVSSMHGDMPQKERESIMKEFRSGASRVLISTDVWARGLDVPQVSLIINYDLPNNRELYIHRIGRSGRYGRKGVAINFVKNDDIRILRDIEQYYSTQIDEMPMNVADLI

SMILES | IC50 [1] | further results
O=C(c1cnn2ccccc12)N1CCN(C(=O)c2ccc(Cl)cc2)C(c2ccc(Cl)cc2)C1 (configuration not stated) | 1.1 µM | 
Cc1c(C(=O)N2CCN(C(=O)c3ccc(Cl)cc3)C(c3ccc(Cl)cc3)C2)cnn1-c1ccccc1 (configuration not stated) | 1.6 µM | 
O=C(c1cnn2ccc(Br)cc12)N1CCN(C(=O)c2ccc(Cl)cc2)C(c2ccc(Cl)cc2)C1 (configuration not stated) | 0.83 µM | 
O=C(c1cnc(-c2ccccc2)o1)N1CCN(C(=O)c2ccc(Cl)cc2)C(c2cccc(Cl)c2)C1 (configuration not stated) | > 100 µM | 
O=C(c1cnn2cc(Br)ccc12)N1CCN(C(=O)c2ccc(Br)cc2)C(c2ccc(Cl)cc2)C1 (configuration not stated) | 0.42 µM | fold change (FC) [2]: 1.9; NMD suppression activity (qualitative) [3]: Active
O=C(c1cnn2cc(Br)ccc12)N1CCN(C(=O)c2ccc(Br)cc2)[C@H](c2ccc(Cl)cc2)C1 | 60 µM | T1/2 [4]: 0.477 min; Kd [5]: 16 µM; K [6]: 1.5 ×10³ /M/s; K [7]: 2.4 ×10⁻² /s
O=C(c1cnc(-c2ccccc2)o1)N1CCN(C(=O)c2ccccc2)C(c2ccc(Cl)cc2)C1 (configuration not stated) | 11 µM | 
Cc1c(C(=O)N2CCN(C(=O)c3ccc(Br)cc3)C(c3ccc(Cl)cc3)C2)cnn1-c1cccc(C#N)c1 (configuration not stated) | 0.58 µM | fold change (FC) [2]: 2.3; NMD suppression activity (qualitative) [3]: Active
O=C(c1cnn2cc(Br)ccc12)N1CCN(C(=O)c2ccc(Br)cc2)[C@@H](c2ccc(Cl)cc2)C1 | 0.2 µM | T1/2 [4]: 7.3 min; Kd [5]: 0.057 µM; K [6]: 2.8 ×10⁴ /M/s; K [7]: 1.6 ×10⁻³ /s
N#Cc1cccc(-c2ncc(C(=O)N3CCN(C(=O)c4ccc(Br)cc4)C(c4ccc(Cl)cc4)C3)o2)c1 (configuration not stated) | 0.36 µM | fold change (FC) [2]: 1.8; NMD suppression activity (qualitative) [3]: Active
O=C(c1c[nH]c2ccccc12)N1CCN(C(=O)c2ccc(Cl)cc2)C(c2ccc(Cl)cc2)C1 (configuration not stated) | 2.3 µM | 
N#Cc1cccc(-c2ncc(C(=O)N3CCN(C(=O)c4ccc(Cl)cc4)C(c4ccc(Cl)cc4)C3)o2)c1 (configuration not stated) | 0.6 µM | 
O=C(c1ncc(-c2ccccc2)o1)N1CCN(C(=O)c2ccc(Cl)cc2)C(c2ccc(Cl)cc2)C1 (configuration not stated) | > 100 µM | 
O=C1C(c2ccc(Cl)cc2)N(C(=O)c2ccc(Cl)cc2)CCN1Cc1cnc(-c2ccccc2)o1 (configuration not stated) | > 100 µM | 
O=C(c1ccc(Cl)cc1)N1CCN(Cc2cnc(-c3ccccc3)o2)CC1c1ccc(Cl)cc1 (configuration not stated) | > 100 µM | 
N#Cc1ccc(-c2ncc(C(=O)N3CCN(C(=O)c4ccc(Cl)cc4)C(c4ccc(Cl)cc4)C3)o2)cc1 (configuration not stated) | 8.4 µM | 
N#Cc1ccc2c(C(=O)N3CCN(C(=O)c4ccc(Br)cc4)C(c4ccc(Cl)cc4)C3)cnn2c1 (configuration not stated) | 9 µM | 
N#Cc1ccccc1-c1ncc(C(=O)N2CCN(C(=O)c3ccc(Cl)cc3)C(c3ccc(Cl)cc3)C2)o1 (configuration not stated) | 2.1 µM | 
O=C(c1cnc(-c2ccccc2)o1)N1CCN(C(=O)c2ccc(Cl)cc2)C(C2CCCCC2)C1 (configuration not stated) | > 100 µM | 

SMILES | IC50 [1] | further results
N#Cc1ccnc(-c2ncc(C(=O)N3CCN(C(=O)c4ccc(Br)cc4)C(c4ccc(Cl)cc4)C3)o2)c1 (configuration not stated) | 0.39 µM | fold change (FC) [2]: 1.8; NMD suppression activity (qualitative) [3]: Active
O=C(c1cnc(-c2ccccc2)o1)N1CCN(C(=O)c2ccc(Cl)cc2)C(c2ccc(Cl)cc2)C1 (configuration not stated) | 2.2 µM | 
C[C@H]1C[C@@]2(O[C@H]3C[C@H]4[C@@H]5CC[C@H]6C[C@H](O)CC[C@]6(C)[C@H]5[C@@H](O)C[C@]4(C)[C@H]3[C@@]2(C)O)OC1(C)C |  | Activity [5]: Dose-dependent effect
O=C(c1cnc(-c2ccccc2)o1)N1CCN(Cc2ccc(Cl)cc2)C(c2ccc(Cl)cc2)C1 (configuration not stated) | > 100 µM | 
O=C(c1cnc(-c2ccccc2)o1)N1CCN(C(=O)c2ccc(Cl)cc2)C(c2ccccc2Cl)C1 (configuration not stated) | > 100 µM | 
O=C(c1n[nH]c2ccccc12)N1CCN(C(=O)c2ccc(Cl)cc2)C(c2ccc(Cl)cc2)C1 (configuration not stated) | 62 µM | 
O=C(c1cnc(-c2ccccc2)o1)N1CCN(C(=O)c2cccc(Cl)c2)C(c2ccc(Cl)cc2)C1 (configuration not stated) | > 100 µM | 
O=C(c1cnn2cc(Br)ccc12)N1CCN(C(=O)c2ccc(Cl)cc2)C(c2ccc(Cl)cc2)C1 (configuration not stated) | 0.72 µM | 
O=C(c1ccn(-c2ccccc2)n1)N1CCN(C(=O)c2ccc(Cl)cc2)C(c2ccc(Cl)cc2)C1 (configuration not stated) | > 100 µM | 
O=C(c1cnn2cccc(Br)c12)N1CCN(C(=O)c2ccc(Cl)cc2)C(c2ccc(Cl)cc2)C1 (configuration not stated) | 8.9 µM | 
O=C(c1cnc(-c2ccccc2)o1)N1CCN(C(=O)c2ccccc2Cl)C(c2ccc(Cl)cc2)C1 (configuration not stated) | > 100 µM | 
O=C(c1cnc(-c2ccccc2)o1)N1CCCN(C(=O)c2ccc(Cl)cc2)C(c2ccc(Cl)cc2)C1 (configuration not stated) | > 100 µM | 
O=C(c1cnc(-c2ccccc2)o1)N1CCN(C(=O)c2ccc(Br)cc2)C(c2ccc(Cl)cc2)C1 (configuration not stated) | 0.66 µM | 
COc1ccc2c(C(=O)N3CCN(C(=O)c4ccc(Br)cc4)C(c4ccc(Cl)cc4)C3)cnn2c1 (configuration not stated) | 0.92 µM | fold change (FC) [2]: 1.7; NMD suppression activity (qualitative) [3]: Active
Cc1c(C(=O)N2CCN(C(=O)c3ccc(Br)cc3)[C@H](c3ccc(Cl)cc3)C2)cnn1-c1cccc(C#N)c1 | > 100 µM | fold change (FC) [2]: 1.34; fold change (FC) [3]: 1.1
O=C(c1cnn(-c2ccccc2)c1)N1CCN(C(=O)c2ccc(Cl)cc2)C(c2ccc(Cl)cc2)C1 (configuration not stated) | 2.4 µM | 
O=C(c1coc(-c2ccccc2)n1)N1CCN(C(=O)c2ccc(Cl)cc2)C(c2ccc(Cl)cc2)C1 (configuration not stated) | 69 µM | 
O=C(c1cnn2c(Br)cccc12)N1CCN(C(=O)c2ccc(Cl)cc2)C(c2ccc(Cl)cc2)C1 (configuration not stated) | 1.9 µM | 
